Measurements reported in ChEMBL document CHEMBL3808349, “Antineoplastic Agents. 585. Isolation of Bridelia ferruginea Anticancer Podophyllotoxins and Synthesis of 4-Aza-podophyllotoxin Structural Modifications” (2016).
Converted amounts (≈) assume the structure as drawn.

Columns and labels:
Type in all cases: functional
[1] = test system: MCF7; test: Growth inhibition of human MCF7 cells measured after 48 hrs by sulforhodamine B assay; conditions: MCF7, 48 h
In short: (§1)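 Cells were seeded in RPMI1640 with 5% fetal bovine serum and incubated 24 h before serial dilutions of sample were added. After 48 h exposure, cells were fixed with trichloroacetic acid and stained with sulforhodamine B, and optical density was read by plate reader.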

[2] = Growth inhibition of human KM20L2 cells measured after 48 hrs by sulforhodamine B assay; conditions: KM-20L2, 48 h; in short: as §1
[3] = Growth inhibition of human BxPC3 cells measured after 48 hrs by sulforhodamine B assay; conditions: BXPC-3, 48 h; in short: as §1
[4] = test system: P388; test: Growth inhibition of mouse P388 cells measured after 48 hrs by sulforhodamine B assay; conditions: P388, 48 h, read-out: ED50 (the source's name)
[5] = Growth inhibition of human DU145 cells measured after 48 hrs by sulforhodamine B assay; conditions: DU-145, 48 h; in short: as §1
[6] = test system: NCI-H460; test: Growth inhibition of human NCI-H460 cells measured after 48 hrs by sulforhodamine B assay; conditions: NCI-H460, 48 h; in short: as §1
[7] = Growth inhibition of human SF268 cells measured after 48 hrs by sulforhodamine B assay; conditions: SF-268, 48 h; in short: as §1

| SMILES | GI50 [1] [µg/mL] | GI50 [2] [µg/mL] | GI50 [3] [µg/mL] | EC50 [4] [µg/mL] | GI50 [5] [µg/mL] | GI50 [6] [µg/mL] | GI50 [7] [µg/mL] |
| --- | --- | --- | --- | --- | --- | --- | --- |
| COc1cc(C2C3=C(COC3=O)N(C3CCCCC3)c3cc4c(cc32)OCO4)cc(OC)c1OC (stereo not drawn) | 0.052 (≈ 0.108 µM) | 0.24 (≈ 0.5 µM) | 0.17 (≈ 0.355 µM) | 3.4 (≈ 7.09 µM) | 0.27 (≈ 0.563 µM) | 0.27 (≈ 0.563 µM) | 0.066 (≈ 0.138 µM) |
| COc1cc(C2C3=C(COC3=O)N(CCc3ccc(F)cc3)c3cc4c(cc32)OCO4)cc(OC)c1O (stereo not drawn) | 0.34 (≈ 0.673 µM) |  | 1.4 (≈ 2.77 µM) | 0.21 (≈ 0.415 µM) | 0.38 (≈ 0.752 µM) | 0.36 (≈ 0.712 µM) | 0.48 (≈ 0.95 µM) |
| COc1cc(C2C3=C(COC3=O)N(CCCO)c3cc4c(cc32)OCO4)cc(OC)c1OC (stereo not drawn) | 0.34 (≈ 0.746 µM) | 0.38 (≈ 0.834 µM) | 0.48 (≈ 1.05 µM) | 0.28 (≈ 0.615 µM) | 0.49 (≈ 1.08 µM) | 0.33 (≈ 0.725 µM) | 0.36 (≈ 0.79 µM) |
| COc1cc(C2C3=C(COC3=O)N(CCO)c3cc4c(cc32)OCO4)cc(OC)c1OC (stereo not drawn) | 0.37 (≈ 0.838 µM) | 0.52 (≈ 1.18 µM) | 0.6 (≈ 1.36 µM) | 2 (≈ 4.53 µM) | 1.3 (≈ 2.94 µM) | 0.58 (≈ 1.31 µM) | 0.41 (≈ 0.929 µM) |
| COc1cc([C@@H]2c3cc4c(cc3C[C@H]3COC(=O)[C@@H]32)OCO4)cc(OC)c1OC [DESOXYPODOPHYLLOTOXIN] | 0.0027 (≈ 0.00678 µM) | 0.0014 (≈ 0.00351 µM) | 0.00044 (≈ 0.0011 µM) | 0.029 (≈ 0.0728 µM) | 0.0017 (≈ 0.00427 µM) | 0.0018 (≈ 0.00452 µM) | 0.00056 (≈ 0.00141 µM) |
| COc1cc(C2C3=C(COC3=O)N(CCc3ccc(F)cc3)c3cc4c(cc32)OCO4)cc(OC)c1OC (stereo not drawn) | 0.42 (≈ 0.808 µM) | 2.4 (≈ 4.62 µM) | 0.9 (≈ 1.73 µM) | 3.3 (≈ 6.35 µM) | 2.5 (≈ 4.81 µM) | 2.3 (≈ 4.43 µM) | 0.52 (≈ 1 µM) |
| COc1cc(C2C3=C(COC3=O)Nc3cc4c(cc32)OCO4)cc(OC)c1OC (stereo not drawn) |  |  |  | 0.0018 (≈ 0.00453 µM) |  |  |  |
| COc1cc([C@H]2c3cc4c(cc3C[C@H]3COC(=O)[C@H]32)OCO4)cc(OC)c1OC [ISOPICRODEOXYPODOPHYLLOTOXIN] |  |  |  | < 0.1 |  |  |  |
| COc1cc(C2C3=C(COC3=O)N(C3CCC3)c3cc4c(cc32)OCO4)cc(OC)c1OC (stereo not drawn) | 0.026 (≈ 0.0576 µM) | 0.032 (≈ 0.0709 µM) | 0.04 (≈ 0.0886 µM) | 0.24 (≈ 0.532 µM) | 0.047 (≈ 0.104 µM) | 0.028 (≈ 0.062 µM) | 0.026 (≈ 0.0576 µM) |
| COc1cc(C2C3=C(COC3=O)Nc3cc4c(cc32)OCO4)cc(OC)c1O (stereo not drawn) | 0.025 (≈ 0.0652 µM) | 0.032 (≈ 0.0835 µM) | 0.028 (≈ 0.073 µM) | 0.028 (≈ 0.073 µM) | 0.033 (≈ 0.0861 µM) | 0.027 (≈ 0.0704 µM) | 0.026 (≈ 0.0678 µM) |
| COc1cc(C2C3=C(COC3=O)N(CCN3CCCCC3)c3cc4c(cc32)OCO4)cc(OC)c1OC (stereo not drawn) | > 10 | > 10 | 4.4 (≈ 8.65 µM) | 1.7 (≈ 3.34 µM) | > 10 | > 10 | > 10 |
| COc1cc(C2C3=C(COC3=O)Nc3cc(OC)c(OC)c(OC)c32)cc(OC)c1OC (stereo not drawn) | 1.7 (≈ 3.83 µM) |  | 5.6 (≈ 12.6 µM) | 1.3 (≈ 2.93 µM) | 3.3 (≈ 7.44 µM) | 3.6 (≈ 8.12 µM) | 3.6 (≈ 8.12 µM) |
| COc1cc(C2C3=C(COC3=O)N(Cc3ccco3)c3cc4c(cc32)OCO4)cc(OC)c1O (stereo not drawn) | 0.054 (≈ 0.117 µM) |  | 1 (≈ 2.16 µM) | 0.89 (≈ 1.92 µM) | 0.39 (≈ 0.842 µM) | 0.24 (≈ 0.518 µM) | 0.061 (≈ 0.132 µM) |
| COc1cc([C@@H]2c3cc4c(cc3[C@H](O)[C@H]3COC(=O)[C@H]23)OCO4)cc(OC)c1OC [PODOFILOX] |  |  |  | 0.0043 (≈ 0.0104 µM) |  |  |  |
| COc1cc(C2C3=C(COC3=O)N(CCc3ccc(Cl)cc3)c3cc4c(cc32)OCO4)cc(OC)c1OC (stereo not drawn) | 0.34 (≈ 0.634 µM) | 0.37 (≈ 0.69 µM) | 0.54 (≈ 1.01 µM) | 2.6 (≈ 4.85 µM) | 0.31 (≈ 0.578 µM) | 0.3 (≈ 0.56 µM) | 0.35 (≈ 0.653 µM) |
| COc1cc(C2C3=C(COC3=O)N(CCCn3ccnc3)c3cc4c(cc32)OCO4)cc(OC)c1OC (stereo not drawn) | 0.64 (≈ 1.27 µM) | 2.2 (≈ 4.35 µM) | 2.9 (≈ 5.74 µM) | 2 (≈ 3.96 µM) | 2.1 (≈ 4.15 µM) | 3 (≈ 5.93 µM) | 2.5 (≈ 4.95 µM) |
| COc1cc(C2C3=C(COC3=O)N(CCc3ccccn3)c3cc4c(cc32)OCO4)cc(OC)c1OC (stereo not drawn) | 0.32 (≈ 0.637 µM) | 0.29 (≈ 0.577 µM) | 0.38 (≈ 0.756 µM) | 2.5 (≈ 4.97 µM) | 0.42 (≈ 0.836 µM) | 0.34 (≈ 0.677 µM) | 0.33 (≈ 0.657 µM) |
| COc1cc(C2C3=C(COC3=O)N(C3CCCC3)c3cc4c(cc32)OCO4)cc(OC)c1O (stereo not drawn) | 0.32 (≈ 0.709 µM) | 2.1 (≈ 4.65 µM) | 0.53 (≈ 1.17 µM) |  | 0.41 (≈ 0.908 µM) | 0.33 (≈ 0.731 µM) | 0.39 (≈ 0.864 µM) |
| COc1cc(C2C3=C(COC3=O)N(CCN(C)C)c3cc4c(cc32)OCO4)cc(OC)c1OC (stereo not drawn) | 0.29 (≈ 0.619 µM) | 0.51 (≈ 1.09 µM) | 0.43 (≈ 0.918 µM) | 0.18 (≈ 0.384 µM) | 2.5 (≈ 5.34 µM) | 1 (≈ 2.13 µM) | 0.46 (≈ 0.982 µM) |
| O=C1OCC2=C1C(c1cccc3c1OCO3)c1cc3c(cc1N2)OCO3 (stereo not drawn) | 0.0039 (≈ 0.0111 µM) |  | 0.065 (≈ 0.185 µM) | 0.17 (≈ 0.484 µM) | 0.041 (≈ 0.117 µM) | 0.021 (≈ 0.0598 µM) | 0.0089 (≈ 0.0253 µM) |
| COc1cc(C2C3=C(COC3=O)N(CCc3ccc([N+](=O)[O-])cc3)c3cc4c(cc32)OCO4)cc(OC)c1OC (stereo not drawn) | 0.08 (≈ 0.146 µM) | 0.26 (≈ 0.476 µM) | 0.39 (≈ 0.714 µM) |  | 0.3 (≈ 0.549 µM) | 0.3 (≈ 0.549 µM) | 0.2 (≈ 0.366 µM) |
| COc1cc([C@@H]2c3cc4c(c(O)c3C[C@H]3COC(=O)[C@@H]32)OCO4)cc(OC)c1OC [BETA-PELTATIN A] | 0.00055 (≈ 0.00133 µM) | 0.0076 (≈ 0.0183 µM) | 0.0012 (≈ 0.0029 µM) | 0.0031 (≈ 0.00748 µM) | 0.0021 (≈ 0.00507 µM) | 0.00077 (≈ 0.00186 µM) | 0.0004 (≈ 0.000965 µM) |
| COc1cc(C2C3=C(COC3=O)N(C)c3cc4c(cc32)OCO4)cc(OC)c1OC (stereo not drawn) | 0.034 (≈ 0.0826 µM) | 0.032 (≈ 0.0778 µM) | 0.049 (≈ 0.119 µM) | 0.027 (≈ 0.0656 µM) | 0.026 (≈ 0.0632 µM) | 0.032 (≈ 0.0778 µM) | 0.029 (≈ 0.0705 µM) |
| COc1cc(C2C3=C(COC3=O)Nc3cc(OC)c(OC)c(OC)c32)cc(Br)c1OC (stereo not drawn) | 0.12 (≈ 0.244 µM) |  | 0.56 (≈ 1.14 µM) | 0.11 (≈ 0.223 µM) | 0.42 (≈ 0.853 µM) | 0.35 (≈ 0.711 µM) | 0.11 (≈ 0.223 µM) |
| COc1cc(C2C3=C(COC3=O)N(Cc3ccc(F)cc3)c3cc4c(cc32)OCO4)cc(OC)c1OC (stereo not drawn) | 0.037 (≈ 0.0732 µM) | 0.033 (≈ 0.0653 µM) | 0.046 (≈ 0.091 µM) | 1.9 (≈ 3.76 µM) | 0.047 (≈ 0.093 µM) | 0.031 (≈ 0.0613 µM) | 0.03 (≈ 0.0593 µM) |
| COc1cc(-c2c3c(nc4cc5c(cc24)OCO5)COC3=O)cc(OC)c1OC | 3.4 (≈ 8.6 µM) | 2.1 (≈ 5.31 µM) | 4.1 (≈ 10.4 µM) | 3.6 (≈ 9.11 µM) | 2.4 (≈ 6.07 µM) | 2.8 (≈ 7.08 µM) | 2.4 (≈ 6.07 µM) |
| COc1ccc(C2C3=C(COC3=O)Nc3cc(OC)c(OC)c(OC)c32)cc1O (stereo not drawn) | 7 (≈ 17.5 µM) |  | 6.5 (≈ 16.3 µM) | 0.78 (≈ 1.95 µM) | > 10 | 10.1 (≈ 25.3 µM) | 7.3 (≈ 18.3 µM) |
| COc1cc([C@@H]2c3cc4c(c(O[C@@H]5O[C@H](CO)[C@@H](O)[C@H](O)[C@H]5O)c3C[C@H]3COC(=O)[C@@H]32)OCO4)cc(OC)c1OC | 0.85 (≈ 1.47 µM) | > 1 | > 1 | 0.21 (≈ 0.364 µM) | > 1 | 0.28 (≈ 0.486 µM) | 0.27 (≈ 0.468 µM) |
| COc1cc(C2C3=C(COC3=O)N(CCN3CCOCC3)c3cc4c(cc32)OCO4)cc(OC)c1OC (stereo not drawn) | 0.89 (≈ 1.74 µM) | 2.5 (≈ 4.9 µM) | 3.5 (≈ 6.86 µM) | 2.6 (≈ 5.09 µM) | 2 (≈ 3.92 µM) | 3 (≈ 5.88 µM) | 2.6 (≈ 5.09 µM) |
| COc1cc(C2C3=C(COC3=O)N(C3CCCC3)c3cc4c(cc32)OCO4)cc(OC)c1OC (stereo not drawn) | 0.045 (≈ 0.0967 µM) | 0.12 (≈ 0.258 µM) | 0.083 (≈ 0.178 µM) |  | 0.27 (≈ 0.58 µM) | 0.16 (≈ 0.344 µM) | 0.062 (≈ 0.133 µM) |
